A word on the Tmax: it is the time at which the peak concentration occurs.

Read-outs that look alike come from different tables or passages of the source.

Data on five molecules can be found in article PMC6714550 (Investigational new drugs, 2018).

The subject of one data set is advanced GIST. The settings on record: cited from earlier work.
In data set [1] the test system is patients with imatinib refractory advanced GIST. The data set can be described thus: Safety and tolerability, DLT and MTD. Conditions: schedule A, in combination with 400mg of imatinib.
Data set [2] can be described thus: Plasma pharmacokinetics, cycle 1. The format is in vivo, human. In short, it runs like this:
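Patients with advanced GIST took an oral pan-FGFR kinase inhibitor (test compound) once daily at escalating dose levels (25–125 mg), with a second oral tyrosine kinase inhibitor at 400 mg once daily, in 28-day cycles. Blood was sampled at prespecified cycle 1 timepoints. Plasma parent drug, partner drug and its active metabolite were measured by validated LC-MS/MS.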

[3] abbreviates: second and third line options in GIST.
Setting [4] is: dose level −1 (BGJ398 50mg qd, imatinib 400mg qd), day 1, n=1.

With `CNC(=O)c1cc(Oc2ccc(NC(=O)Nc3ccc(Cl)c(C(F)(F)F)c3)c(F)c2)ccn1` [regorafenib], in the data set on advanced GIST (setting [3]), the “median PFS” value is on record as 4–6 months and the response rate was 4–7%.

Take `Cc1ccc(NC(=O)c2ccc(CN3CCN(C)CC3)cc2)cc1Nc1nccc(-c2cccnc2)n1` [imatinib]: in the data set with advanced GIST (first-line, advanced GIST), the objective response rate entry was “approximately 50%” and the “overall disease control rate” value is 80%. The “median progression free survival” value in the data set with advanced GIST (following initiation of imatinib therapy) was 20–24 months. Further, in the data set on advanced GIST (imatinib re-challenge), the “median PFS” value was 1.8 months and the “median PFS, 95% CI” value is recorded as 1.7–3.6 months.

On to `CCN1CCN(c2ccc(Nc3cc(N(C)C(=O)Nc4c(Cl)c(OC)cc(OC)c4Cl)ncn3)cc2)CC1` [BGJ398], for which, in data set [1], the “maximum tolerated dose (dose level −1)” value amounted to 50 mg. Besides, the “AUC (0–24h)” value in data set [2] (dose level 1 (BGJ398 75mg qd, imatinib 400mg qd), day 1, n=9, mean) was 487 (32 – 1153) h x ng/mL; in data set [2] (dose level 2 (BGJ398 100mg qd, imatinib 400mg qd), day 1, n=1), 309 h x ng/mL; in data set [2] (setting [4]) it was 25 h x ng/mL. Besides, the Tmax in data set [2] (setting [4]) came to 4 h; in data set [2] (human, plasma, oral), 5 h.

Take `Cc1ccc(NC(=O)c2ccc(CN3CCNCC3)cc2)cc1Nc1nccc(-c2cccnc2)n1` [CGP 74588]: the “Concentration of metabolite day 1 24hr” value in data set [2] (dose level 1 (BGJ398 75mg qd, imatinib 400mg qd), n=9, mean) is reported as 149 (56 – 395) ng/mL; in data set [2] (dose level 2 (BGJ398 100mg qd, imatinib 400mg qd), n=1), 1040 ng/mL; in data set [2] (dose level −1 (BGJ398 50mg qd, imatinib 400mg qd), n=3, mean), 54 (26 – 84) ng/mL; in data set [2] (dose level −2 (BGJ398 25mg qd, imatinib 400mg qd), n=3, mean) it was 131 (67 – 209) ng/mL.

Consider `CCN(CC)CCNC(=O)c1c(C)[nH]c(/C=C2\C(=O)Nc3ccc(F)cc32)c1C` [sunitinib], for which, in the data set with advanced GIST (setting [3]), the “median PFS” value is given as 4–6 months and the response rate is 4–7%.
